Compound activity: PubChem BioAssay, Broad Institute
Shown are actives, neighbours in structure and some others; about 2.9% of the full set was active somewhere.
PAX8 inh HTS = inhibitors of PAX8-driven TPO luciferase reporter, primary screen, RMG-I cells, single concentration. SteadyGlo, 24 h. inhibition, % at 12.6 µM. actives 1.2% (n = 360,000);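 active means mean replicate inhibition at least 60% with every replicate also reaching 60%; inconclusive means only one of the two criteria is met; inactive means mean below 60% and not all replicates reaching 60%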;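 further: luciferase light reporting Pax8 driven TPO promoter activity; plate controls were median of neutral control wells for no effect and mitoxantrone controls for full effect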
dFosB act-1 = activators of delta FosB homodimer, primary screen, biochemical, fluorescence polarization, TAMRA-CDK5 oligo, single point | Protein FosB (Mus musculus), P13346 | purified delta FosB; percent of positive-control signal above neutral wells | activation, % at 25 µM | actives 0.99% (n = 340,000);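 active means mean activation above about 17%, with every replicate also reaching it, limit read from the data, passing the limit was not always enough; inconclusive means only one of the two conditions met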
Target sequence (P13346 whole entry, looked up): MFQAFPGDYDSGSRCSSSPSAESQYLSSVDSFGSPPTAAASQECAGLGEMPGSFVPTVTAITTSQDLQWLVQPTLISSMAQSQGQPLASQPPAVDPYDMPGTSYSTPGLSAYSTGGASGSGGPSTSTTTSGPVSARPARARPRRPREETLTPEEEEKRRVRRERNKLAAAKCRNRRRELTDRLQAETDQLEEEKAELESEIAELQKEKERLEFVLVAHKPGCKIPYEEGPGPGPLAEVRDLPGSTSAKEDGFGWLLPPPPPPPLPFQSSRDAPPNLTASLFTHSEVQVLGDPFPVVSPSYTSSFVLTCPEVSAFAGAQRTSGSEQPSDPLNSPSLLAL
Cneo AK release = Cryptococcus neoformans cell lysis inducers, primary screen, AK release luminescence, single concentration. C. neoformans lysis, adenylate kinase release luminescence, 4 h; normalised: neutral wells 0, clomiphene wells 100. lysis activity, % at 15 µM. actives 0.2% (n = 360,000);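 active means mean lysis activity across replicates of at least 80%, whatever share of replicates individually reach that level; inactive means mean lysis activity below 80%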
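Schedule: static 4 h at 37 °C with compound, 1 h detection; system: C. neoformans cells; benchmarks: Clomiphene as positive control; buffer or medium: fresh YPD medium; measure: luminescence rise reflecting yeast cell lysis; measured by: luminescent adenylate kinase detection reagent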
CDK5 p35 inh = inhibitors of human CDK5/p35 kinase, primary screen, biochemical, single concentration; inhibition, % at 10 µM; actives 0.01% (n = 330,000); Recombinant CDK5/p35, ADP-Glo luminescence, 60 min; Cyclin-dependent kinase 5 (Homo sapiens) + Cyclin-dependent kinase 5 activator 1 (Homo …;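 active means highest replicate inhibition of at least 50% and at least 75% of replicates reaching 50%; inconclusive means only one of the two criteria met; inactive means both criteria failed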;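 further: plate controls were DMSO neutral control for no effect and GW8510 at 10 µM for full effect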
HIV Env fusion = inhibitors of HIV-1 Env-driven cell-cell fusion, primary screen, HeLa-JRFL effector, CEM21 target cells, luciferase; inhibition, % at 12.3 µM; actives 1.1% (n = 360,000);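 active means mean replicate inhibition score of at least 50 and every replicate individually at or above 50; inconclusive means only one of the two criteria met; inactive means mean below 50 and not all replicates reaching 50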;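 further: 0% = plate neutral controls and 100% = maraviroc near 300 nM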
GSIS activator = GLuc luminescence reporter in INS-1E cells, primary screen for activators of glucose-dependent secretion of insulin | INS-1E GLuc reporter insulin secretion, 2-3 h | AID 743287, 2014 | activation, % at 16.6 µM | actives 0.61% (n = 370,000);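 active means lowest replicate activation of at least 40%, so every replicate reaches that level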;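 further: 0% = median of neutral control wells and 100% = median of IBMX positive control wells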
dFosB act-2 = activators of mouse delta FosB DNA binding, confirmation, biochemical, fluorescence polarization, TAMRA-CDK5 oligo, cherry-picked samples | AID 588690, 2011 | activation, % at 24.9 µM | 2,400 tested, under 10 active | shares compounds with dFosB act-1 | purified delta FosB; normalised: neutral wells 0, positive control 100;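 active means highest replicate activation at or above 34% and every replicate reaching that threshold; inconclusive means meets only one of the two criteria; inactive means meets neither criterion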;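 further: higher polarization means more probe DNA bound by delta FosB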
An asterisk follows results filed as active; u = inconclusive; x = not tested or not shown; [ ] = remark or other dose.

SMILES | PAX8 inh HTS | dFosB act-1 | Cneo AK release | CDK5 p35 inh | HIV Env fusion | GSIS activator | dFosB act-2
C[C@@H](O)C#Cc1ccc2c(c1)O[C@@H](CN(C)CC1CCOCC1)[C@@H](C)CN([C@@H](C)CO)S2(=O)=O | 15 | x | 6 | x | -4[16.7 µM] | 6 | x
CC(C)NC(=O)Nc1ccc2c(c1)CC(=O)N([C@H](C)CO)C[C@H](C)[C@@H](CN(C)S(=O)(=O)c1ccc(Cl)cc1)O2 | -11 | x | 1 | x | x | -1 | x
CC(=O)Nc1ccc2nc(NC(=O)COc3ccc(C)cc3)sc2c1 | -15 | 19* | x | 0 | -9 | x | -6
COc1ccc2c3c([nH]c2c1)[C@@H](CO)N(Cc1ccc(Cl)cc1)CC31CN(Cc2ccccc2)C1 | x | x | x | x | x | -30 | x
COc1ccccc1C1CCN(Cc2ccc3ccccc3c2)CC1 | 11 | 21* | 3 | 0 | -8 | -21 | 2
COc1cccc(NC(=O)N(C)C[C@H]2Oc3cc(C#Cc4ccncc4)ccc3S(=O)(=O)N([C@H](C)CO)C[C@@H]2C)c1 | x | x | -1 | x | 1[16.7 µM] | -32 | x
Cc1ccccc1C1c2[nH]c3ccccc3c2C[C@H]2C(=O)N(C3CC3)CC(=O)N12 (stereo not given in full) | 19 | 1 | -3 | 1 | 13 | x | x
COc1ccc(CCNC(=O)C(=O)NCc2ccc(Cl)cc2)cc1OC | 6 | 43* | x | 0 | 14 | 0 | -5
CCOc1cc(CNCCCN2CCOCC2)cc(Br)c1OCc1ccccc1Cl | 36 | 21* | 6 | 0 | 18 | 0 | 1
Cc1ccc(C(=O)OC(C)C(=O)NC2CCCCC2)cc1S(=O)(=O)N1CCCCC1 (stereo not given) | 17 | -9 | -1 | -9 | x | -32 | x
O=C(Cc1ccccc1)N[C@H]1C=C[C@H](CC(=O)N2CCOCC2)O[C@@H]1CO | -11 | x | -2 | x | -2[16.7 µM] | 33 | x
CCCCC(=O)Nc1nnc(S(=O)(=O)N(CC)c2ccccc2)s1 | 9 | 18* | 1 | -1 | -1 | 2 | -1
OC[C@H]1[C@@H](c2ccc(-c3ccc(F)cc3)cc2)[C@H]2CN(CCC(F)(F)F)CCCCN21 | -5 | x | 3 | x | x | -12 | x
Cc1ccc(NC(=O)Cn2nnc(-c3ccc4c(c3)OCO4)n2)cc1F | 13 | 23* | -1 | 1 | 6 | -1 | 2
CCCC#Cc1ccc([C@@H]2[C@@H](CO)N3CCCCN(S(=O)(=O)c4ccccc4F)C[C@H]23)cc1 | 14 | x | -5 | x | x | -30 | x
Cc1cccc(COc2ccc(/C=N/NC(=O)c3nnn(-c4nonc4N)c3COc3ccc(F)cc3)cc2)c1 | -54 | 27* | 0 | 2 | 3 | 30 | -2
O=C(N/N=C/c1ccc(OC(=O)c2cccs2)cc1)c1ccc(F)cc1 | -15 | 33* | -1 | 2 | -23 | x | -1
N#Cc1cccc(-c2ccc(C3[C@@H]4CN(S(=O)(=O)c5ccccc5F)C[C@H]3N4)cc2)c1 (stereo not given in full) | -4 | x | x | x | x | 0 | x
O=C(NC(NC(=O)c1c(F)cccc1F)c1ccc([N+](=O)[O-])cc1)c1c(F)cccc1F | 19 | 24* | 11 | 2 | 3 | 22 | 5
COc1ccc(CSCC(=O)N/N=C/c2ccc(OCC(=O)N3CCCCC3)cc2)cc1 | x | -3 | 0 | 0 | x | 0 | x
COc1ccc(NC(=O)C2CCN(c3nc(-c4ccc(OC)cc4)no3)CC2)cc1 | -78 | 29* | 0 | 2 | 12 | 9 | -6
C#CCOCCOCCOCCNc1nc(N2CCN(C(=O)[C@H]([C@@H](C)CC)n3cc([C@@H](N)CO)nn3)CC2)nc(N2CCN(C(=O)[C@H](Cc3ccc(O)cc3)n3cc([C@@H](N)C(C)CC)nn3)CC2)n1 (stereo not given in full) | x | -8 | 2 | -5 | x | x | x
O=C(Nc1ccc(N2CCCCC2)cc1)c1ccc([N+](=O)[O-])o1 | 16 | -9 | 0 | 1 | -276 | -24 | x
Cc1cccc(NC(=O)c2cc(-c3cccnc3)nc3c(C)cccc23)n1 | 18 | 55* | 9 | 0 | 11 | 13 | 0
